Here are results for 8 compounds from publication PMC12282411 (Virologica Sinica, 2025).

Positions count from the first letter of the chain named. Where a name gives a salt, the structure may show the parent alone.

In data set [1] the test system is DENV 2. Nature of the data set: microbe, parasite or virus in culture. In kind it is cell-based. As to conditions: for EC50: Dengue virus, BHK-21, 48 h, read-out: EC50 (BHK-21 μM); for SI (CC50/EC50): selective index, BHK-21 CC50 / BHK-21 EC50.
Data set [2] concerns DENV 2. Nature of the data set: Antiviral assay on Huh 7 cells. In kind it is cell-based. Conditions: Dengue virus, Huh-7, 48 h, read-out: EC50 (Huh 7 μM). Summed up: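 Huh 7 cells were seeded at 4×10^4/well and grown overnight at 37 °C, 5% CO₂. Test compound was serially diluted threefold from 50 µM in DMEM with 2% FBS and added to cells for 1 h. DENV 2 was added at MOI 1 for 1 h, then the inoculum was removed, cells washed with PBS, and compound re-added. After two days, supernatant viral RNA was quantified by one-step SYBR RT-qPCR against an NS5A standard curve.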

Data set [3] concerns DENV 2. Nature of the data set: DENV 2 challenge of AG129 mice. Type of data set: in vivo. As to conditions: for viral copy numbers in the spleen and liver: i.g., two days post infection, Fig. 2F.
The target of data set [4] is T1, NS2B-NS3pro (Dengue virus type 2, UniProt P29990, M1488V).
T1 sequence (P29990 with tags, fused parts or gaps T1441G/I1442G/L1443G/I1444G/R1445S/T1446G/DEL1448-1473/Q1474G/R1475G/M1488V): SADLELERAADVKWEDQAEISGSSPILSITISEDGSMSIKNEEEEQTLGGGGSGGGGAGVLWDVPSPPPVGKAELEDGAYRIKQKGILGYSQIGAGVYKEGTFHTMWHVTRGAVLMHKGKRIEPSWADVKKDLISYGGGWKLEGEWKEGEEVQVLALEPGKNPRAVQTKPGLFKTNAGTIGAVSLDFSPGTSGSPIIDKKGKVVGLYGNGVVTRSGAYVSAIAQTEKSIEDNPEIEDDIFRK
In kind it is binding, DENV 2. Conditions: SPR.

For data set [5], the target named is T2, DENV 2 NS2B-NS3pro (Dengue virus type 2, UniProt P29990).
T2 sequence (P29990 with tags, fused parts or gaps T1441G/I1442G/L1443G/I1444G/R1445S/T1446G/DEL1448-1473/Q1474G/R1475G): T1 sequence (P29990 with tags, fused parts or gaps T1441G/I1442G/L1443G/I1444G/R1445S/T1446G/DEL1448-1473/Q1474G/R1475G/M1488V) with V70M
Put plainly: Enzyme kinetic analysis. Type of data set: biochemical.

The nature of data set [6]: Pharmacokinetics in rats. Conditions: SD rats, i.v. as a reference. Type of data set: in vivo, Sprague-Dawley rats. The method, boiled down: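 Male Sprague-Dawley rats (180–220 g), three per group, were fasted overnight. Test compound was dosed i.g. at 20 mg/kg as a suspension in 0.4% sodium carboxymethylcellulose, or i.p. dissolved by sonication in 10% DMSO/40% PEG 300/5% Tween 80/45% saline. Jugular plasma was sampled repeatedly up to 36 h. Samples were mixed with diclofenac sodium, precipitated with acetonitrile, and analysed by LC-MS/MS. Parameters were derived by non-compartmental analysis.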

Data set [7] has as its system DENV 2. Nature of the data set: Time-of-addition assay. Type of data set: cell-based. As to conditions: BHK-21 cells. The method, boiled down: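 The assay used BHK-21 cells seeded overnight. In the treatment-mode arms, cells were infected at MOI 0.1 for 0–1 h, with compound applied as virus pretreatment for 1 h, cell pretreatment (–1–0 h), post-infection (1–46 h) or full-time (–1–46 h). In the addition-time arms, infection was at MOI 1 for 1 h, with compound added at 0–36 h. Readout at 48 h was supernatant RT-qPCR and IFA, with DMSO and ribavirin as controls.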

The target in data set [8] is T3, ZIKV NS2B-NS3pro (Zika virus, UniProt Q32ZE1).
T3 sequence (Q32ZE1 with tags, fused parts or gaps DEL1464-1489/Y1490G/V1491G/Y1492G/V1493G/K1494S/T1495G/K1497G/R1498G): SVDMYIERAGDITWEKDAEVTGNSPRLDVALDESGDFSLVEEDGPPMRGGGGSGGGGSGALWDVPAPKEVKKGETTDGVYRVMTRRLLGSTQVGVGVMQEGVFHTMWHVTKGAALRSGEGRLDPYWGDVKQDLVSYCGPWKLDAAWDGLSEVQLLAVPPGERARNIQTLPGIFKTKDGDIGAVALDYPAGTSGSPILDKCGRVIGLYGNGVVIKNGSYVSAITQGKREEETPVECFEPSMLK
Put plainly: FRET assay on ZIKV NS2B-NS3pro. In kind it is biochemical.

A short description of data set [9]: Water solubility. Type of data set: physicochemical.

`COC(=O)N[C@H](C(=O)N1CCC[C@H]1c1nc(-c2ccc3c(c2)O[C@@H](c2ccccc2)n2c-3cc3cc(-c4c[nH]c([C@@H]5CCCN5C(=O)[C@@H](NC(=O)OC)C(C)C)n4)ccc32)c[nH]1)C(C)C` [MK-8742]: the half-maximal effective concentration (EC50) is 45.9 nM in data set [1] and 161 nM in data set [2]. Further, the “viral copy numbers in the spleen and liver” value in [3] is “no effect”.

On to `NC(=NCc1ccccc1)NC(=O)c1nc(Cl)c(N)nc1N` [Benzamil hydrochloride], for which the results for the EC50 in [1] and in data set [2] were 368 nM and 2620 nM, respectively. For the same compound, the “SI (CC50/EC50)” value is 120.85 in data set [1] and “greater than 100” in [1] (listed as benzamil hydrochloride). Further, in data set [4], the “binding affinity on NS2B-NS3pro” value is listed as “almost no binding affinity”.

In the case of `CC1=NN(c2ccc(C)c(C)c2)C(=O)/C1=N\Nc1cccc(-c2cccc(C(=O)O)c2)c1O` [Eltrombopag], the EC50 in data set [1] turned out to be 316 nM. For the same compound, the “reversibility of binding to DENV2 NS2B-NS3pro” value in data set [5] (varying NS2B-NS3pro, fixed substrate 20 μM, eltrombopag 0, 10 and 20 μM) is “reversibly binds”. In [5] (varying substrate, NS2B-NS3pro 300 nM, Vmax changes, Km unchanged), the “mode of inhibition with respect to substrate” value was “substrate-non-competitive manner”. Besides, the “pharmacokinetics i.p. compared with i.g.” value in data set [6] is “better absorption, distribution, and clearance”. Besides, in data set [7] (MOI = 1, RT-qPCR at 48 h), the “inhibition on addition at 36 h or later” value is reported as “reduced inhibition” and the “time of addition following DENV 2 infection with effective inhibition” value is on record as at most 24 h. Besides, the “inhibition when added at the post-infection stage versus full-time treatment” value in data set [7] (RT-qPCR at 48 h) is given as “comparable inhibition”. The “effect on the viruses and cells themselves (pretreatment modes)” value in data set [7] (pretreatment of virus or of cell) is on record as “negligible effect”. Further, in [2], the EC50 was 1460 nM. Also, in data set [3] (10 or 20 mg/kg, i.g. or i.p., two days post challenge, Fig. 3C), the “viral copy numbers in the liver, spleen, and kidney” value was “reduced the viral copy numbers in the liver, spleen, and kidney in a dose-dependent manner”. Moreover, the “decrease of viral loads in spleen” value in [3] (DENV 2 at 10^7 TCID50) is “more than 1 log”. Besides, the “expression of TNF-α and IL-6 in the blood” value in data set [3] (RT-qPCR, Fig. 3D) was “inhibited the expression of TNF-α and IL-6”. For the same compound, the “viral copy numbers in the spleen and liver” value in data set [3] is reported as “significantly reduced”. Besides, the “inhibitory effect on viral copies by delivery route” value in data set [3] (i.p. compared with i.g., Fig. 3C) was “stronger inhibitory effect when delivered via i.p”. The IC50 in data set [8] was 29800 nM. In addition, in data set [9], the water solubility entry is recorded as “poorly water-soluble”.

On to `CCOC(=O)c1ccc(C#Cc2ccc3c(c2)C(C)(C)CCS3)nc1` [AGN190168], for which, in [1], the EC50 is 10900 nM and the “SI (CC50/EC50)” value is on record as 24.15. For the same compound, in data set [2], the EC50 worked out at 107 nM.

`Cc1cc(-c2ccc(/N=N/c3ccc4c(S(=O)(=O)O)cc(S(=O)(=O)O)c(N)c4c3O)c(C)c2)ccc1/N=N/c1ccc2c(S(=O)(=O)O)cc(S(=O)(=O)O)c(N)c2c1O` [Evans Blue]: in data set [1], the EC50 turned out to be 4850 nM and the “SI (CC50/EC50)” value is reported as 49.98. Moreover, in data set [2], the EC50 was 337 nM.

Consider `COC(=O)N[C@H](C(=O)N1CC2(CC2)C[C@H]1c1nc(-c2ccc3c(c2)C(F)(F)c2cc(-c4ccc5[nH]c([C@@H]6[C@H]7CC[C@H](C7)N6C(=O)[C@@H](NC(=O)OC)C(C)C)nc5c4)ccc2-3)c[nH]1)C(C)C` [GS-5885], for which the results for the EC50 in data set [1] and in data set [2] were 3320 nM and 529 nM, respectively. Besides, the “viral copy numbers in the spleen and liver” value in data set [3] was “no effect”.

As to `NC(=O)c1ncn([C@@H]2O[C@H](CO)[C@@H](O)[C@H]2O)n1` [Ribavirin], the “time of addition following DENV 2 infection with effective inhibition” value in data set [7] (MOI = 1, RT-qPCR at 48 h) is on record as at most 12 h.

`C#CCC(Cc1cnc2nc(N)nc(N)c2n1)c1ccc(C(=O)N[C@@H](CCC(=O)O)C(=O)O)cc1` (stereo partly drawn) [Pralatrexate]: the EC50 in data set [1] was under 7.6 nM; in data set [2], under 70 nM. In addition, the “SI (CC50/EC50)” value in [1] is “>13684.21”; in data set [1] (listed as pralatrexate), “greater than 100”. The “binding affinity on NS2B-NS3pro” value in [4] is listed as “almost no binding affinity”.

By EC50 is commonly meant the midpoint of the concentration-response curve. One may read the IC50 as the concentration at which inhibition is half-maximal. Higher therefore signals weaker potency in that assay.
